From ChEMBL document CHEMBL5537199, “Discovery and SAR Study of Boronic Acid-Based Selective PDE3B Inhibitors from a Novel DNA-Encoded Library” (J Med Chem, 2024)
Active and inactive are the calls of the source. The rule behind the calls is not given here.

Experiments:
[1] = target: T1, cGMP-inhibited 3',5'-cyclic phosphodiesterase 3B (Homo sapiens, UniProt Q13370); test: Inhibition of PDE3B (unknown origin) expression in adipocytes assessed as reduction in lipid hydrolysis at 10 uM; type: cell-based
Target sequence in this assay (Q13370 whole entry, looked up, the tested form may be a part): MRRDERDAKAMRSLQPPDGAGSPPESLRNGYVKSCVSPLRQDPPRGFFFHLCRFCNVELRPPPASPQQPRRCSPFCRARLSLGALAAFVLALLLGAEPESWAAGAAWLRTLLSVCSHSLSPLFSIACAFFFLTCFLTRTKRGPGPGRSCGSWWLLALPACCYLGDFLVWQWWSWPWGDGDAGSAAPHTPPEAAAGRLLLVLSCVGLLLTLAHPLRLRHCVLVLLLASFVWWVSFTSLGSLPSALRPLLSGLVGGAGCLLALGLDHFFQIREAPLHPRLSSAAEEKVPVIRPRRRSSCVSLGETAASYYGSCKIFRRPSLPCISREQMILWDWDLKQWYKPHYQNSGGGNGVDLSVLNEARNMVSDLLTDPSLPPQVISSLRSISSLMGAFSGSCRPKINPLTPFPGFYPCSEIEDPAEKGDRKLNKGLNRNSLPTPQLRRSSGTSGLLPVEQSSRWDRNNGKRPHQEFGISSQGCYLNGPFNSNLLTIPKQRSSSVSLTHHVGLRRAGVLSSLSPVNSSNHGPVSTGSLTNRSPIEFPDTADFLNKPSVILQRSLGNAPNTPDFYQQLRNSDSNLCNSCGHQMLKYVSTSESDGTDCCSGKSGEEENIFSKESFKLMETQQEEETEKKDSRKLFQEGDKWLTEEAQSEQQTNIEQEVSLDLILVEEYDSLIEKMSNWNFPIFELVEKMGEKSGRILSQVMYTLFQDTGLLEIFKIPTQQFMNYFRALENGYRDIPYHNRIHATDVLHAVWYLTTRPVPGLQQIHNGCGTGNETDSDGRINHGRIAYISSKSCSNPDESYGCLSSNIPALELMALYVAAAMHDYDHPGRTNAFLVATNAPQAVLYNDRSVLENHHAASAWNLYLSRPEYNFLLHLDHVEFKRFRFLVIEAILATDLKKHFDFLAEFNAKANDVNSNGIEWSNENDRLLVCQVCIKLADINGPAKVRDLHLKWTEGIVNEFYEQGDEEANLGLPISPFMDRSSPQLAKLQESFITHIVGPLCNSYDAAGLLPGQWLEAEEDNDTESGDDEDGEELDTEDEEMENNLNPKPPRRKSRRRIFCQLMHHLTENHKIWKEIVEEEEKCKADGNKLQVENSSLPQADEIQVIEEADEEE

[2] = target: T1, cGMP-inhibited 3',5'-cyclic phosphodiesterase 3B; test: Inhibition of full-length PDE3B (M1 to E1112 residues) (unknown origin) using FAM-cAMP as substrate incubated for 120 mins by TR-FRET IMAP assay
Method in brief: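 Buffer 50 mM Tris-HCl pH 7.5, 8.3 mM MgCl2, 1.7 mM EGTA, 0.05% BSA. Compounds run as a concentration curve with a top final concentration of 100 μM. DMSO and 10 μM trequinsin served as controls. Terbium TR-FRET ratio read at 520:490 nm.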
Target sequence in this assay (Q13370 whole entry, the tested form may be a part): as the sequence (Q13370 whole entry, looked up, the tested form may be a part) above

[3] = target: cGMP-inhibited 3',5'-cyclic phosphodiesterase 3A (Homo sapiens, UniProt Q14432); test: Inhibition of PDE3A (M1 to Q1141 residues) (unknown origin) using FAM-cAMP as substrate incubated for 45 mins by TR-FRET IMAP assay
cGMP-inhibited 3',5'-cyclic phosphodiesterase 3A, sequence (Q14432 whole entry, the tested form may be a part): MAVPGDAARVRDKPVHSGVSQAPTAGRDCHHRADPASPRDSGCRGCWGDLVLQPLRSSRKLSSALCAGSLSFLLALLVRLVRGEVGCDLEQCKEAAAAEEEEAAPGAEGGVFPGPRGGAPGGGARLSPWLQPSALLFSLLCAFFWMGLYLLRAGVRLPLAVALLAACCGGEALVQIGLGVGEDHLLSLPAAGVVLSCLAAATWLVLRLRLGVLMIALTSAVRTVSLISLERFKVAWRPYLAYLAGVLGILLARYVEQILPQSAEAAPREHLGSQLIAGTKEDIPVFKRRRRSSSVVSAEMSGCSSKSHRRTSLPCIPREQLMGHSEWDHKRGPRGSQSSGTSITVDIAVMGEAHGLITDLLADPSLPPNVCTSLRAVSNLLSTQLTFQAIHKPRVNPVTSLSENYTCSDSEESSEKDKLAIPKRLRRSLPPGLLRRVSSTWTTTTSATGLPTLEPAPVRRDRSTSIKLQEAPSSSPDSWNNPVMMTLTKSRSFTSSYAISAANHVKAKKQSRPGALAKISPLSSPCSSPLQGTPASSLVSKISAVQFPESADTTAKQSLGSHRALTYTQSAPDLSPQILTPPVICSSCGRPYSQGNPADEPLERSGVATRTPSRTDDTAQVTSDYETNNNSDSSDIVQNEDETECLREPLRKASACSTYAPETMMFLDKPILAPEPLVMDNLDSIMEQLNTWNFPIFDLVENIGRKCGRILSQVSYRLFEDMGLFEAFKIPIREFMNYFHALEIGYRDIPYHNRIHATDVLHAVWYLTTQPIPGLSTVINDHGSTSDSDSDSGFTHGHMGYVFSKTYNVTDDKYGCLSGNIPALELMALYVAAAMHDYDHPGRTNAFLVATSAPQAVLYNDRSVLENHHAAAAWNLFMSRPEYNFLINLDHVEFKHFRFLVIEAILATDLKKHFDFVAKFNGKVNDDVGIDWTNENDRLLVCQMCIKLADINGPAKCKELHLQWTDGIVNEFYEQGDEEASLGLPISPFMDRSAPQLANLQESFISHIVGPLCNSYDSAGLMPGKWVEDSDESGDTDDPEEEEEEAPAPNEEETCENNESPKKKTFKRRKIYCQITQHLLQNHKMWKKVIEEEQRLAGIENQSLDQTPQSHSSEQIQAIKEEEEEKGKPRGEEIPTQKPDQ
Method in brief: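 Full-length PDE3A at 1.6 nM with 50 nM FAM-cAMP, 45 min reaction. Buffer 50 mM Tris-HCl pH 7.5, 8.3 mM MgCl2, 1.7 mM EGTA, 0.05% BSA. Compounds run as a concentration curve with a top final concentration of 100 μM. DMSO and 10 μM trequinsin served as controls. TR-FRET read at Ex 337 nm, Em 520/490 nm.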

[4] = Selectivity ratio of inhibition for PDE3A (M1 to Q1141 residues) (unknown origin) by IMAP assay to inhibition for PDE3B (M1 to E1112 residues) (unknown origin) by IMAP assay
[5] = Selectivity ratio of inhibition for PDE3A (M1 to Q1141 residues) (unknown origin) by RF-MS assay to inhibition for PDE3B (M1 to E1112 residues) (unknown origin) by RF-MS assay

Row | SMILES | inhibition [1] | IC50 [2] [nM] | IC50 [3] [nM] | Selectivity ratio [4] | Selectivity ratio [5]
1 | CNC(=O)[C@@H](NC(=O)c1cc(NC(=O)c2cc(C)c3ccccc3n2)cc(B(O)O)c1)C1CCCCC1 | Active | 7.94 | 5.01 | 0.7 | 1.1
2 | COCC(C)NC(=O)c1cc(NC(=O)c2cc(OC)c3ccc(OC)cc3n2)cc(B(O)O)c1 (configuration not stated) | Active | 316 | > 100000 | > 300 | 46
3 | CC1CC(=O)NN=C1c1ccc(NC2=C(Cc3cccc(-c4ccccc4)c3)C(=O)CCC2)cc1 (configuration not stated) | Active | – | – | – | –
4 | COc1ccc2c(OC)cc(C(=O)Nc3cc(B(O)O)cc(C(=O)N(C)C)c3)nc2c1 | – | 2000 | 50100 | 23 | 63
5 | CNC(=O)[C@@H](NC(=O)c1cc(NC(=O)c2ccc3cccnc3n2)cc(B(O)O)c1)C1CCCCC1 | – | 631 | 501 | 0.7 | 1
6 | COc1ccc2c(OC)cc(C(=O)Nc3cc(B(O)O)cc(C(=O)NCC(C)OC)c3)nc2c1 (configuration not stated) | – | 2000 | 25100 | 14 | 25
7 | COC(=O)c1cc(NC(=O)c2cc(OC)c3ccc(OC)cc3n2)cc(B(O)O)c1 | – | 2000 | > 100000 | > 52 | > 177
8 | CNC(=O)[C@@H](NC(=O)c1cc(NC(=O)c2cnc3ccccc3c2)cc(B(O)O)c1)C1CCCCC1 | – | 20000 | 12600 | 0.7 | 0.9
9 | CNC(=O)[C@@H](NC(=O)c1cc(NC(=O)c2cc(OC)c3cc(OC)ccc3n2)cc(B(O)O)c1)C1CCCCC1 | – | 1000 | 794 | 0.8 | 0.9
10 | CNC(=O)[C@H](NC(=O)c1cc(NC(=O)c2cc(OC)ccn2)cc(B(O)O)c1)C1CCCCC1 | – | 50100 | 50100 | 1 | 1.6
11 | CNC(=O)[C@@H](NC(=O)c1cc(NC(=O)c2cc(OC)c3ccccc3n2)cc(B(O)O)c1)C1CCCCC1 | – | 158 | 251 | 1.6 | 2.3
12 | COC[C@H](NC(=O)c1cc(NC(=O)c2cc(OC)c3ccc(OC)cc3n2)cc(B(O)O)c1)C(C)C | – | 501 | > 100000 | > 190 | 50
